Here are results for seven molecules from ChEMBL document CHEMBL4819099, “A biphenyl inhibitor of eIF4E targeting an internal binding site enables the design of cell-permeable PROTAC-degraders” (Eur J Med Chem, 2021).

Activity calls are given as the source filed them. The rule behind the calls is not given here.

Experiment [1] concerns the target T1, Protein cereblon/Eukaryotic translation initiation factor 4E (Homo sapiens) (UniProt P06730+Q96SW2). Nature of the experiment: Protac activity at CRBN/eIF4E in human HEK293T cells assessed as induction of eIF4E ubiquitination at 1 uM in presence of 26S proteasome inhibitor, Bortezomib by Western blot analysis. The format is cell-based. The essentials:
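HEK293T cells incubated with 1 μM PROTAC plus 100 nM bortezomib; eIF4E ubiquitination compared with bortezomib-alone and DMSO-treated cells.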
A general note: In western blotting, separated proteins are transferred to a membrane and probed.

For experiment [2], the target named is T1, Protein cereblon/Eukaryotic translation initiation factor 4E (Homo sapiens). Kind of experiment: Protac activity at CRBN/eIF4E in human HEK293T cells assessed as induction of intracellular eIF4E degradation at 1 uM measured after 0.5 to 24 hrs by Western blot analysis. Particulars: time 0.5-24 hrs. The format is cell-based. The essentials:
(§1)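 HEK293T cells exposed either to 0.1-10 μM PROTAC for 24 h or to 1 μM PROTAC for 0.5 to 24 h, DMSO-treated cells alongside; eIF4E level assessed by immunoblotting.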

The next experiment deals with HeLa. Kind of experiment: Cytotoxicity activity against human HeLa cells assessed as cell killing at 10 uM measured after 24 hrs by CellTiter Glo luminescence assay. In kind it is functional. The essentials:
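HeLa cells in 4.5 g/L glucose DMEM, 10% FBS, 1% pen/strep, 5x10³ cells/well; medium replaced 24 h post-seeding with drug-containing medium at equal DMSO. CellTiter-Glo luminescence read, normalized to DMSO control; at least two experiments, triplicates.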
Background: In ATP-based viability assays light output follows the ATP content of the culture.

In experiment [3] the target is T1, Protein cereblon/Eukaryotic translation initiation factor 4E (Homo sapiens). Nature of the experiment: Protac activity at CRBN/eIF4E in human HEK293T cells assessed as induction of intracellular eIF4E degradation at 0.1 to 10 uM measured after 24 hrs by Western blot analysis. In kind it is cell-based. As to conditions: dose 0.1-10 µM. The procedure, abridged:
as §1

For a further experiment, the target named is Protein cereblon (Homo sapiens, UniProt Q96SW2). Nature of the experiment: Binding affinity to Cereblon in human Flp293T cells transfected with BRD4(BD2)-GFP fusion protein and mCherry reporter assessed as inhibition of dBET6-induced BRD4(BD2) degradation after 5 hrs fluorescence based analysis. The format is cell-based. The essentials: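 Flp293T cells stably expressing BRD4_BD2-GFP plus mCherry reporter, seeded a day earlier in FluoroBrite DMEM/10% FBS; compounds in dose response co-dosed with 100 nM dBET6 (0.5% DMSO), 5 h. […] Lenalidomide positive control.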

In experiment [4] the target is T1, Protein cereblon/Eukaryotic translation initiation factor 4E (Homo sapiens). Kind of experiment: Protac activity at CRBN/eIF4E in human Kelly cells assessed as induction of eIF4E degradation by measuring downregulation of eIF4E protein expression at 1 uM measured after 5 hrs by proteomics analysis based LC-MS analysis. The format is cell-based. The essentials: (§2)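 Kelly cells given 1 μM compound or DMSO (biological triplicate) for 5 h; urea/EPPS pH 8.5 lysis, 100 μg protein reduced, alkylated, digested, TMT-labelled, high-pH reverse-phase fractionated into 96 fractions; LC-MS over a 190 min 9-32% acetonitrile gradient with MS3-based TMT quantification with real-time search; change relative to DMSO.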

Experiment [5] concerns the target Protein cereblon/Zinc finger protein 692 (Homo sapiens) (UniProt Q96SW2+Q9BU19). Nature of the experiment: Protac activity at CRBN/ZNF692 in human Kelly cells assessed as induction of ZNF692 degradation by measuring downregulation of ZNF692 protein expression at 1 uM measured after 5 hrs by proteomics analysis based LC-MS analysis. The format is cell-based. The procedure, abridged: as §2

Experiment [6] concerns the target Protein cereblon/Sal-like protein 4 (Homo sapiens) (UniProt Q96SW2+Q9UJQ4). Nature of the experiment: Protac activity at CRBN/SALL4 in human Kelly cells assessed as induction of SALL4 degradation by measuring downregulation of SALL4 protein expression at 1 uM measured after 5 hrs by proteomics analysis based LC-MS analysis. In kind it is cell-based. The essentials:
as §2

In experiment [7] the target is Protein cereblon/Zinc finger protein 827 (Homo sapiens) (UniProt Q96SW2+Q17R98). Kind of experiment: Protac activity at CRBN/ZNF827 in human Kelly cells assessed as induction of ZNF827 degradation by measuring downregulation of ZNF827 protein expression at 1 uM measured after 5 hrs by proteomics analysis based LC-MS analysis. In kind it is cell-based. The essentials: as §2

The test system of experiment [8] is MCF7. Nature of the experiment: Cytotoxicity against human MCF7 cells assessed as reduction in cell viability after 48 hrs by Cell specific bioluminescence imaging (CS-BLI) assay. As to conditions: MCF7, 48 h.
In experiment [9] the test system is MM1.S. Kind of experiment: Cytotoxicity against human MM1.S cells assessed as reduction in cell viability after 24 hrs by Cell specific bioluminescence imaging (CS-BLI) assay.
The subject of experiment [10] is MM1.S. Kind of experiment: Cytotoxicity against human MM1.S cells assessed as reduction in cell viability after 48 hrs by Cell specific bioluminescence imaging (CS-BLI) assay.
Experiment [11] deals with MM1.S. Kind of experiment: Cytotoxicity against human MM1.S cells assessed as reduction in cell viability after 72 hrs by Cell specific bioluminescence imaging (CS-BLI) assay.
In experiment [12] the test system is MCF7. Kind of experiment: Cytotoxicity against human MCF7 cells assessed as reduction in cell viability after 24 hrs by Cell specific bioluminescence imaging (CS-BLI) assay. As to conditions: MCF7, 24 h.
The test system of experiment [13] is MCF7. Kind of experiment: Cytotoxicity against human MCF7 cells assessed as reduction in cell viability after 72 hrs by Cell specific bioluminescence imaging (CS-BLI) assay. As to conditions: MCF7, 72 h.

T1 sequence (P06730 whole entry, looked up): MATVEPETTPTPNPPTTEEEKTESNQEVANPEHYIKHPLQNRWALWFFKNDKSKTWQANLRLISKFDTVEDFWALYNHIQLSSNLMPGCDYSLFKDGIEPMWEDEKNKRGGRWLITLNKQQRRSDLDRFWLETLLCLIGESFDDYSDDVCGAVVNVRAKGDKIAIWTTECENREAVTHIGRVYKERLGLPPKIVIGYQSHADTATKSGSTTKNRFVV
T1 sequence (Q96SW2 whole entry, looked up): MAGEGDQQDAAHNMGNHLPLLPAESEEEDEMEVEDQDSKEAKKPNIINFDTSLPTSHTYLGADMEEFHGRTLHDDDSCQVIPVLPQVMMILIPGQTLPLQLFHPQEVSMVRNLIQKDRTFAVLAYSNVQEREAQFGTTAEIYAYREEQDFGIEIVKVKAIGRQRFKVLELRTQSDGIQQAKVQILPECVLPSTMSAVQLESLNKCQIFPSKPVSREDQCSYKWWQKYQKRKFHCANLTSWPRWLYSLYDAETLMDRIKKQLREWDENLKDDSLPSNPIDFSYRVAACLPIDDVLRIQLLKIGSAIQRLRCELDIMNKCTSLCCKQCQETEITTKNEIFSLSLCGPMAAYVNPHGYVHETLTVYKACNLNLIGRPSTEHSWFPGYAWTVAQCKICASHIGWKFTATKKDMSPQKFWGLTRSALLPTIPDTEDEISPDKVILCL
Chain of Protein cereblon (Q96SW2 whole entry, the tested form may be a part): as the sequence (Q96SW2 whole entry, looked up) above
Chain of Protein cereblon/Zinc finger protein 692 (Homo sapiens) (Q96SW2 whole entry, looked up): as above
Chain of Protein cereblon/Zinc finger protein 692 (Homo sapiens) (Q9BU19 whole entry, looked up): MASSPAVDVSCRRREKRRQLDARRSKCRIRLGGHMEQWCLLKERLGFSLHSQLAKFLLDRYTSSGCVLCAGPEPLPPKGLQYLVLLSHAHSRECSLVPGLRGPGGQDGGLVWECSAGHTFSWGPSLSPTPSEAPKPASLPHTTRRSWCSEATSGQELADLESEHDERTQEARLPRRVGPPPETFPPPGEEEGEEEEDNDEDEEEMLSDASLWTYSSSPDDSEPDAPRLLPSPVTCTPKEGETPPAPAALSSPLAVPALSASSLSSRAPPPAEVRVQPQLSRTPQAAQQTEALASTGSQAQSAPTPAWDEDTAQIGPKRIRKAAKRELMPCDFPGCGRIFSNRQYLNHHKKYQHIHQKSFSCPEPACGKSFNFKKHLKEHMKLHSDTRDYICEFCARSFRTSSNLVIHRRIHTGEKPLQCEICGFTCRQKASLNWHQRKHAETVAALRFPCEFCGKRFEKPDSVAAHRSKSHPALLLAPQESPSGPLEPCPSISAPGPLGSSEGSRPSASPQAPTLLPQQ
Chain of Protein cereblon/Sal-like protein 4 (Homo sapiens) (Q96SW2 whole entry, looked up): as the sequence (Q96SW2 whole entry, looked up) above
Chain of Protein cereblon/Sal-like protein 4 (Homo sapiens) (Q9UJQ4 whole entry, looked up): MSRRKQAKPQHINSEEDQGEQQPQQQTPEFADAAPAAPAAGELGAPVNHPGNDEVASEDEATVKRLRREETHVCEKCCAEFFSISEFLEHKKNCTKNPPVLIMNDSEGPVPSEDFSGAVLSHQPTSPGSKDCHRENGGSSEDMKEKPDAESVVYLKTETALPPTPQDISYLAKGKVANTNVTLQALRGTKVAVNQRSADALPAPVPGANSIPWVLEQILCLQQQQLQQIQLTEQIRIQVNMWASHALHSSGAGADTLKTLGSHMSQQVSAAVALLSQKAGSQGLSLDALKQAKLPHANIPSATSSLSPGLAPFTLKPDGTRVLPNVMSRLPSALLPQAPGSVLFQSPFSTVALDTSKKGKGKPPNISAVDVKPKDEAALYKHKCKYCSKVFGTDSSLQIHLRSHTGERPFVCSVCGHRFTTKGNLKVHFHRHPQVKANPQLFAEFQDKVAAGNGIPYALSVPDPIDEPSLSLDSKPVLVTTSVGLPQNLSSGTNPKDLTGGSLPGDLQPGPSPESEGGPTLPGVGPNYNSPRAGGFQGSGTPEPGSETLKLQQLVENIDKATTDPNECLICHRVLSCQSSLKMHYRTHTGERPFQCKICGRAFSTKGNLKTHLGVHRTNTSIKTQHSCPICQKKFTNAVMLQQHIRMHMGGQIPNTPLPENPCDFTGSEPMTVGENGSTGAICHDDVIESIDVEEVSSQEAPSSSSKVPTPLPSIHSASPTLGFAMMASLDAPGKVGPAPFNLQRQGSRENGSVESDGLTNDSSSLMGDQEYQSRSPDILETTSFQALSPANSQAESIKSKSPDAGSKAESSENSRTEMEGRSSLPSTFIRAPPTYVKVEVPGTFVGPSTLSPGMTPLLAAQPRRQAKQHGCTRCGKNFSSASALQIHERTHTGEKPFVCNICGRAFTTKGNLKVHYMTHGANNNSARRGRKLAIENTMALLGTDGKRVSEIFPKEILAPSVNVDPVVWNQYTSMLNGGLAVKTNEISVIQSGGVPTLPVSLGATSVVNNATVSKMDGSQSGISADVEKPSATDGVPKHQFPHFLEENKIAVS
Chain of Protein cereblon/Zinc finger protein 827 (Homo sapiens) (Q17R98 whole entry, looked up): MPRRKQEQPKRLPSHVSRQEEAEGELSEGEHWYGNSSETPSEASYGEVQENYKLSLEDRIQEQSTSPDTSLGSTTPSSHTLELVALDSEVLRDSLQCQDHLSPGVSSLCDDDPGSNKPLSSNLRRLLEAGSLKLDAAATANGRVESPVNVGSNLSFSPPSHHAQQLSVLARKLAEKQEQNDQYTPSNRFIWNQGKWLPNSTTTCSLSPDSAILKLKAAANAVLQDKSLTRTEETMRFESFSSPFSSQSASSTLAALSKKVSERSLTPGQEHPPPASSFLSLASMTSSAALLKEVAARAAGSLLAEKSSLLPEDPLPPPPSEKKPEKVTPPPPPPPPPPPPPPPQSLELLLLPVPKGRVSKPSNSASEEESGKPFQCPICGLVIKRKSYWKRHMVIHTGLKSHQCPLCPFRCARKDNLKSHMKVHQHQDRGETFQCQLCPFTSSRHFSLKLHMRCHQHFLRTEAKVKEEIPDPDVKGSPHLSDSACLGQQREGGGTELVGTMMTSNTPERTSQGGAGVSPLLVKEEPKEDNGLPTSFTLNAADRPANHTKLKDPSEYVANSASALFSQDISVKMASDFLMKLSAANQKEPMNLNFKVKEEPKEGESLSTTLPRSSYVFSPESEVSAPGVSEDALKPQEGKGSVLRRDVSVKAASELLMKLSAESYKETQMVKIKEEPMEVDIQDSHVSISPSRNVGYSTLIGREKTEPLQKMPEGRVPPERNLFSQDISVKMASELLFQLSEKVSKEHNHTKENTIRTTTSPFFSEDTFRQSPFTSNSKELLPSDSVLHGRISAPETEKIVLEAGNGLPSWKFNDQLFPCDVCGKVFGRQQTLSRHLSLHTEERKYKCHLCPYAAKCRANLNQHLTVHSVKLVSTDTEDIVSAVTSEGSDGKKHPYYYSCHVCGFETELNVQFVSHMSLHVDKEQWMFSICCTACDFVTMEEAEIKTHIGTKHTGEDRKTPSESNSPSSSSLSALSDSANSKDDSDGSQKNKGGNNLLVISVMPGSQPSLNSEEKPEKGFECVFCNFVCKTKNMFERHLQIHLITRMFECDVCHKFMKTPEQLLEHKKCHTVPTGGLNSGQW
Chain of Protein cereblon/Zinc finger protein 827 (Homo sapiens) (Q96SW2 whole entry, looked up): as the sequence (Q96SW2 whole entry, looked up) above

For the molecule `C/C(=N\Nc1nc(-c2ccc(-c3ccccc3)cc2)cs1)C(=O)NCCNc1cccc2c1C(=O)N(C1CCC(=O)NC1=O)C2=O` (configuration not stated), the outcome in experiment [1], in [2] and in [3] was inactive. Further, the Activity in the experiment with HeLa is reported as 50%.

Regarding `O=C(COc1cccc2c1C(=O)N(C1CCC(=O)NC1=O)C2=O)NCCCCNC(=O)Cc1sc(N/N=C(\Cc2ccccc2[N+](=O)[O-])C(=O)O)nc1-c1ccc(Cl)c(Cl)c1` (configuration not stated), the result at Protein cereblon (Flp-In-293) was inactive.

In general, IC50 refers to the concentration at which inhibition is half-maximal. As for `C/C(=N\Nc1nc(-c2ccc(Cl)c(Cl)c2)c(CC(=O)NCCNc2cccc3c2C(=O)N(C2CCC(=O)NC2=O)C3=O)s1)C(=O)OCOC(=O)C(C)(C)C` (configuration not stated), the outcome in [1], in experiment [2] and in experiment [3] was inactive. Further, on Protein cereblon, the half-maximal inhibitory concentration (IC50) was determined as 20.7 µM.

For `C/C(=N\Nc1nc(-c2ccc(-c3ccccc3)cc2)cs1)C(=O)NCCCCNc1cccc2c1C(=O)N(C1CCC(=O)NC1=O)C2=O` (configuration not stated), the outcome in experiment [4] was inactive. The outcome in [5], in experiment [6] and in [7] was Active. For the same molecule, the IC50 on Protein cereblon worked out at 1.6 µM.

With `C/C(=N\Nc1nc(-c2ccc(-c3ccccc3)cc2)cs1)C(=O)NCCCNc1cccc2c1C(=O)N(C1CCC(=O)NC1=O)C2=O` (configuration not stated), in the experiment on HeLa, the Activity stood at 50%.

As to `O=C(O)C(Cc1ccccc1[N+](=O)[O-])=NNc1nc(-c2ccc(Cl)c(Cl)c2)cs1`, the IC50 in the experiment with MCF7 [8] turned out to be 43.1 µM; with MM1.S [9], 22.6 µM; in the experiment with MM1.S [10], 18.7 µM; in the experiment on MM1.S [11] it was 15.6 µM; with MCF7 [12], 71.2 µM; in the experiment with MCF7 [13], 35.1 µM.

For the molecule `O=C1CCC(N2C(=O)c3cccc(NCCCCNC(=O)/C(=N\Nc4nc(-c5ccc(-c6ccccc6)cc5)cs4)c4ccccc4[N+](=O)[O-])c3C2=O)C(=O)N1` (configuration not stated), the half-maximal inhibitory concentration (IC50) on Protein cereblon came out at 13 µM.
